Fewer inactive variants are shown than the library holds.
B1: tRNA (parent)
chain: GUUCCGUUGGCGUAAUGGUAACGCGUCUCCCUCCUAAGGAGAAGACUGCGGGUUCGAGUCCCGUACGGAACG

Variants of: B1
Assay: yeast fitness relative to wild type (ratio to wild type); higher = fitter; tRNA-Arg(CCU), competitive growth, 37 C, YPD
Procedure, shortened: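 For this measurement, the tRNA-Arg(CCU) gene was varied by chemical synthesis at a 3% per-site mutation rate across 69 sites, and each variant was placed at the native genomic locus in Saccharomyces cerevisiae. The pooled strains went through a 24-hour competition in YPD at 37°C in six parallel replicates, with amplicons from start and end populations read by 100-nucleotide paired-end sequencing. Darwinian fitness relative to wild type followed from the change in each genotype's frequency. Genotypes needed ≥ 100 starting reads, and estimates < 0.5 were set to 0.5.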
GUUCGGUUGGCGUAAUGGUAACGCGUCUCCCUCCUAAGGAGAAGACUGCGGGUUCGAGUCCCGUAUAGAACG [C5G C66U G67A] gave a yeast fitness of 0.533. With GUUCGGUUGGCGUAAUGGUAACGCAUCUCCCUCCUAAGGAGAAGACUGCGGGUGUGAGUCCCGUACGGACCG [C5G G25A U54G C55U A70C] the yeast fitness was ≤ 0.5. With GUUCGGUUGCCGGAAUGGUAACGCGUCUCCCUCCUAAGGGGAAGACUGCGGGUACGAGUCCCGUACGGAACG [C5G G10C U13G A40G U54A] the yeast fitness was ≤ 0.5. In the case of GUUCGGUUGGCGUAAUGGUAACGCAUCUCCCUCCUAAGGAGAAGACUGCGGGUUCGAGUCCCGUGCGGAACG [C5G G25A A65G], the yeast fitness is reported as 0.763. GUUCGAUUGGCGUAAUGGUAACGUGUCUCCCUCCUAAGGAGAAGACUGCGGGUUCGAGUCCCGUACGGAACG [C5G G6A C24U] showed a yeast fitness of 0.577. For GUUCGGUUCGCGUAAUGGUAACGCGUCUCCCUACCAAGGAGAAGAUUGUGGCUUCGAGUCUCGUAUGGAACG [C5G G9C C33A U35C C46U C49U G52C C61U C66U], the yeast fitness was ≤ 0.5. GUUCGGUUGGCGUAAUGGUAACGCAUCUCCCUCCUAAGGAGAAGAAUGCGGGUUCGAGUCCCGUACGGAACG [C5G G25A C46A] gave a yeast fitness of 0.651. With GUUCGGUUAGCGUAAUGGUAACGCGUCUCCCUCCUAAGGAGAGGACUCCGGGUUCGAGUCCCGUACGGAACG [C5G G9A A43G G48C] the yeast fitness was ≤ 0.5. Variant GUUCGGUUGGCGUAAUGGUAACGCGUCUCCCUCAUAAGGAGAAGACUGCGGGUUCGAGUCCCGUACGGAACG [C5G C34A] has a yeast fitness of 0.702. With GUUCGGUUGGCGUAAUGGUAACGCGUCUCCCUCCUAAGGAGAAGAUUGCGGGUUCGAGUCCCGUACAGAACG [C5G C46U G67A] the yeast fitness was 0.683. In the case of GUUCGGUUGGCGUAAUUGUAACGCGUCUCCCUCCUAAGGAGAAGUCUGCGGGUUCGAGUCCCGUACGCAACG [C5G G17U A45U G68C], the yeast fitness is reported as ≤ 0.5. With GUUCGGUUGGCGUAAUCGUAACGCGUCUCCCUCCUAAGGAGAAGAUUGCAGGUUCGAGUCCCGUACGGAACG [C5G G17C C46U G50A] the yeast fitness was ≤ 0.5. GUUCGGUUGGCGUAAUCGUAACGCGUCUCCCUCCUAAGGAGAAGACUGCGGGUUCGACCCCCGUACGGAACG [C5G G17C G58C U59C] showed a yeast fitness of 0.57. With GUUCGGUUGGCGUAAUGGUAACGCGUCUCCCUACUAAGGAGGAGACUGCGGGUUCGGGUCCCGUACGGAACG [C5G C33A A42G A57G] the yeast fitness was ≤ 0.5. GUUCGGUUGGCGUAAUGGUAACGCGUCUCCCUCCUAAGGAGAAGACUGCGGGUUAGUGUCCCGUACGGAACG [C5G C55A A57U] showed a yeast fitness of 0.55. In the case of GUUCGGUUGGCGUAAUGGUAACGCGUCUCCCUCCUAAGGAGAAGAAUACGGGUUCGAGUCCCGGACGGAACG [C5G C46A G48A U64G], the yeast fitness is reported as 0.546. For GUUCGGUUGGCGUAAUAGUAACGCGCCUCCCUCCUAAGGAGAAGACUGCGGGUUCGAGUCCCGUACGGAACG [C5G G17A U26C], the yeast fitness was ≤ 0.5. In the case of GUUCGGUUGGCGUAAUGGUAACGCGUCUCCCUCUUAAGGAGAAGACUGCGGGUUCGAGUCCCGUAUGGAACG [C5G C34U C66U], the yeast fitness is reported as ≤ 0.5. In the case of GUUCGGUUGGCGUAAUGGUAACGCGUCUCCUUCCUAAGGACACGACUGCGGGUUCGAGUGCCGUACGGAACG [C5G C31U G41C A43C C60G], the yeast fitness is reported as ≤ 0.5. For GUUCGGUUGGCGUAAUAGUAAUGCGUCCCCCUCCUAAGGAGAAGAUUGCGGGUUCGAAUCCCGUACGGAACG [C5G G17A C22U U28C C46U G58A], the yeast fitness was ≤ 0.5. GUUCGAUUGGCGUAAUGGUAACGCGUCUCCCUCCUAAGGAGAAGACAGCGGGUUCGAGUCCCGUACGCAACG [C5G G6A U47A G68C] showed a yeast fitness of 0.546. For GUUCGGUUGGCGUAAUGGUAACACGUCUCCGUCCUAAGGAGAAGACUGCGGGUUCGAGUCCCGUACGGAACG [C5G G23A C31G], the yeast fitness was ≤ 0.5. With GUUCGGUUAGCGUCAUGGUAACGCGUCUCCCUCCUAGGGAGAAGACUGCGGGUUCGAGUCCGGUACGGAACG [C5G G9A A14C A37G C62G] the yeast fitness was ≤ 0.5. With GUUCGGUUGGCGUAAUCGUAACCCGUCUCCCUCCUAAGGAGAAGACUGCGGGUUCGCGUCCCGUACGGAACG [C5G G17C G23C A57C] the yeast fitness was ≤ 0.5. For GUUCGGUUGGCGUAAUGGUAACGCGUCUCCAUCCUAAGGAGAAGCCUGCGGGUUCGAGUCCCGUACGGAACG [C5G C31A A45C], the yeast fitness was ≤ 0.5. In the case of GUUCGGUUCGCGUAAUGGUAACGCGUCUCCCUCCGAAGGAGAAGACUGCGGGUUCGAGUCCCGUAUGGAACG [C5G G9C U35G C66U], the yeast fitness is reported as ≤ 0.5. For GUUCGGUUGGCGUAAUGGUAACGCGUCUCCCUACUAAGGACAAGACUGCGGGUUCGAGUCCCGUACGGAACG [C5G C33A G41C], the yeast fitness was ≤ 0.5. For GUUCGGUUGGCGUAAUGGUAACGCGUCUCCCUACUAAGGACAAGACUGCGGGUCCGAGUCCCGUACGGAACG [C5G C33A G41C U54C], the yeast fitness was ≤ 0.5. For GUUCGGUUGGCGUAAUGGUAACGCGUCUCCCUCGUAAGGAGAAGACUGUGGGUUUGAGUCCCGUACGGAACG [C5G C34G C49U C55U], the yeast fitness was ≤ 0.5. GUUCGGUUGGCAUAAUGGUAACGCGUCUCCCUCCUAAGGAGAGGACUGCGGGUUCGAGUCCCGUACGGAACG [C5G G12A A43G] gave a yeast fitness of 0.536. Work on GUUCGGUUGCCGUAAUGGUAACGCGUCUCCCUCCUAAGGAGAAGACUGCGGGUUCGAGUCCCGUACGGCACG [C5G G10C A69C] yielded a yeast fitness of 0.556. GUUCGGUUGGCGUAAUGGUAACGCAUCUCCCUCCUAAGGAGAAGACUGCGGGUUCAAGUCCCGUACGGAACG [C5G G25A G56A] showed a yeast fitness of 0.803. With GUUCGGUUGGCGUAAUGGUAACGCGUCUCCCUCCUAAGGAGAAGAUUGCAGGUUCGAGUCCCGUACGGAACG [C5G C46U G50A] the yeast fitness was 0.731. With GUUCGGUUAGCGUAAUGGUAACGCGUCUCGCUCCUAAGGAGAAGACUGCGGGUUCGAGUCCCGUACGGAACG [C5G G9A C30G] the yeast fitness was ≤ 0.5. With GUUCGGUUGACGUAAUGGUAACGCGUCUCUCUCCUAAGGAGCAGACUGCGGGUUCGAGUCCCGUACGGAGCG [C5G G10A C30U A42C A70G] the yeast fitness was ≤ 0.5. In the case of GUUCGGUUGGCGUAAUGGUAACGCGUCUCCCUACUCAGGAGAAGACUGCGGGUUCGAGUCCCGUAUGGAACG [C5G C33A A36C C66U], the yeast fitness is reported as ≤ 0.5. GUUCGCUUGGCGUAAUGGUAUCGCGUCUCCCUCCUAAGGAGAAGACUGCGGGUUCGAGUCCCGUACGGAACG [C5G G6C A21U] showed a yeast fitness of 0.544. In the case of GUUCGGUUGGCGUAAUGAUAACGCAUCUCCCUCCUAAGGAGGAGACUGCGGGUUCGAGUCCCGUACGGAACG [C5G G18A G25A A42G], the yeast fitness is reported as ≤ 0.5.
